# Measurements as given in ChEMBL document CHEMBL1153124, “5-Lipoxygenase-activating protein inhibitors. Part 2: 3-{5-((S)-1-Acetyl-2,3-dihydro-1H-indol-2-ylmethoxy)-3-tert-butylsulfanyl-1-[4-(5-methoxy-pyrimidin-2-yl)-benzyl]-1H-indol-2-yl}-2,2-dimethyl-propionic acid (AM679)--a potent FLAP inhibitor” (Bioorg Med Chem Lett, 2010).
# Key:
# [1] = Cmax in rat at 10 mg/kg, po; assay type: ADME, organism-based; parameters: dose 10 mg/kg, route oral; details: in vivo
# Outline: (§1)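 Rat, oral dosing at 10 mg/kg given as the sodium carboxylate salt. Read-outs: F, clearance, Cmax, AUC and half-life.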
# Cytochrome P450 2D6 = Cytochrome P450 2D6 (Homo sapiens, UniProt P10635); test: Inhibition of CYP2D6; assay type: ADME
# Cytochrome P450 3A4 = Cytochrome P450 3A4 (Homo sapiens, UniProt P08684); test: Induction of CYP3A4 activity; assay type: ADME
# Outline: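 CYP3A4 induction assay measuring a compound's ability to raise CYP enzyme activity.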
# [2] = Half life in rat at 10 mg/kg, po; assay type: ADME, organism-based; parameters: dose 10 mg/kg, route oral; details: in vivo; outline: as §1
# Rattus norvegicus [3] = test: Reduction of LTB4 production in lung lavage fluid of calcium ionophore A23187 treated rat bronchoalveolar lavage model at 10 mg/kg, po administered 4 hrs prior to calcium ionophore A23187 challenge; assay type: functional; parameters: scale not given: the % may be the effect or the level left
# Outline: (§2)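 Rat bronchoalveolar lavage model. Oral dose of 10 mg/kg as the sodium carboxylate salt, given 4 h before ionophore challenge. LTB4 and CysLT measured in lung lavage fluid; average plasma levels taken 3 h post dose.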
# Rattus norvegicus [4] = test: Reduction of CysLT production in lung lavage fluid of calcium ionophore A23187 treated rat bronchoalveolar lavage model at 10 mg/kg, po administered 4 hrs prior to calcium ionophore A23187 challenge; assay type: functional; parameters: scale not given: the % may be the effect or the level left; outline: as §2
# [5] = Plasma concentration in calcium ionophore A23187 treated rat bronchoalveolar lavage model at 3 mg/kg, po administered 16 hrs prior to calcium ionophore A23187 challenge; assay type: ADME, organism-based; parameters: dose 3 mg/kg, route oral
# Outline: (§3)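 Rat BAL model. 3 mg/kg given orally 16 h before ionophore challenge. LTB4 and CysLT inhibition measured in lavage fluid; average plasma levels measured at that time point.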
# [6] = Plasma concentration in calcium ionophore A23187 treated rat bronchoalveolar lavage model at 10 mg/kg, po administered 4 hrs prior to calcium ionophore A23187 challenge measured 3 hrs after post dose; assay type: ADME, organism-based; parameters: dose 10 mg/kg, route oral; outline: as §2
# Blood [7] = test: Reduction of LTB4 production in rat blood after 3 hrs; assay type: functional, tissue-based
# Blood [8] = test: Reduction of LTB4 production in rat blood after 4 hrs; assay type: functional, tissue-based
# Outline: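 Rat blood incubated with compound for 4 h, then ionophore challenge; inhibition of LTB4 production measured; IC50.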
# Rattus norvegicus [9] = test: Reduction of LTB4 production in lung lavage fluid of po dosed calcium ionophore A23187 treated rat bronchoalveolar lavage model administered 4 hrs prior to calcium ionophore A23187 challenge; assay type: functional
# Outline: (§4)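 Rat BAL model. Oral dose-response study with dosing 4 h before ionophore challenge; ED50 for LTB4 and CysLT in lavage fluid.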
# Rattus norvegicus [10] = test: Reduction of CysLT production in lung lavage fluid of po dosed calcium ionophore A23187 treated rat bronchoalveolar lavage model administered 4 hrs prior to calcium ionophore A23187 challenge; assay type: functional; outline: as §4
# Rattus norvegicus [11] = test: Reduction of LTB4 production in lung lavage fluid of calcium ionophore A23187 treated rat bronchoalveolar lavage model at 3 mg/kg, po administered 16 hrs prior to calcium ionophore A23187 challenge; assay type: functional; parameters: scale not given: the % may be the effect or the level left; outline: as §3
# Rattus norvegicus [12] = test: Reduction of CysLT production in lung lavage fluid of calcium ionophore A23187 treated rat bronchoalveolar lavage model at 3 mg/kg, po administered 16 hrs prior to calcium ionophore A23187 challenge; assay type: functional; parameters: scale not given: the % may be the effect or the level left; outline: as §3
# Blood [13] = test: Inhibition of LTB4 production in calcium ionophore treated A23187 human whole blood after 5 hrs; assay type: functional, tissue-based
# Outline: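 Human whole blood incubated with compound for an extended 5 h before ionophore challenge; LTB4 production measured. IC50 from n = 6, each n the average of two donors.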
# [14] = Solubility in water; assay type: physicochemical
# [15] = Solubility in 0.9% saline; assay type: physicochemical
# [16] = target: T1, Arachidonate 5-lipoxygenase-activating protein (Homo sapiens, UniProt P20292); test: Binding affinity to FLAP in human PMN derived membrane; assay type: cell membranes
# T1 sequence (P20292 whole entry): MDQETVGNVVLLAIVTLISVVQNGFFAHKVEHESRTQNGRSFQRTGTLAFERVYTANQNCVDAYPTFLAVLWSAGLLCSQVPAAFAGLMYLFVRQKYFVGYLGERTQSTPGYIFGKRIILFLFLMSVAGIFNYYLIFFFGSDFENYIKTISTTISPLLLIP
# Outline: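 FLAP binding measured in membranes derived from human polymorphonuclear leukocytes (PMN). IC50 values are the average of n ≥ 3.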
# [17] = Inhibition of LTB4 production in calcium ionophore A23187 treated human leukocytes; assay type: functional, cell-based; details: Leukocyte
# Outline: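 Human leukocytes challenged with calcium ionophore; LTB4 produced by the cells was measured. IC50 is the average of n ≥ 3.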
# Blood [18] = test: Inhibition of LTB4 production in calcium ionophore treated A23187 human whole blood after 15 mins; assay type: functional, tissue-based; details: 0.25 h
# Cytochrome P450 2C9 = Cytochrome P450 2C9 (Homo sapiens, UniProt P11712); test: Inhibition of CYP2C9; assay type: ADME
# [19] = Clearance in rat at 10 mg/kg, po; assay type: ADME, organism-based; parameters: dose 10 mg/kg, route oral; details: in vivo; outline: as §1
# [20] = Bioavailability in rat at 10 mg/kg; assay type: ADME, organism-based; details: in vivo; outline: as §1
# Sequence of Cytochrome P450 2D6 (P10635 whole entry): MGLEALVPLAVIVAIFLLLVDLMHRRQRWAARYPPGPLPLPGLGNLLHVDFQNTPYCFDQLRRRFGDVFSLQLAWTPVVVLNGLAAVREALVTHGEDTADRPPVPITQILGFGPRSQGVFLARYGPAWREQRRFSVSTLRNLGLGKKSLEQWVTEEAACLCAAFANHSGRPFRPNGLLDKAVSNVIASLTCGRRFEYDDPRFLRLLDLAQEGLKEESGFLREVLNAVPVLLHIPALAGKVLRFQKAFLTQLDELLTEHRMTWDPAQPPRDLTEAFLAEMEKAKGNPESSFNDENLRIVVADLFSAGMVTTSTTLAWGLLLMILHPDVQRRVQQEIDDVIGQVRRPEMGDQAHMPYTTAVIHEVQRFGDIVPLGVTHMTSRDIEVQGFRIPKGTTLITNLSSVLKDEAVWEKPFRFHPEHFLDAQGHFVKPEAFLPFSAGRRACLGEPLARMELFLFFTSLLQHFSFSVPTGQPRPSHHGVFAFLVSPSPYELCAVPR
# Sequence of Cytochrome P450 3A4 (P08684 whole entry): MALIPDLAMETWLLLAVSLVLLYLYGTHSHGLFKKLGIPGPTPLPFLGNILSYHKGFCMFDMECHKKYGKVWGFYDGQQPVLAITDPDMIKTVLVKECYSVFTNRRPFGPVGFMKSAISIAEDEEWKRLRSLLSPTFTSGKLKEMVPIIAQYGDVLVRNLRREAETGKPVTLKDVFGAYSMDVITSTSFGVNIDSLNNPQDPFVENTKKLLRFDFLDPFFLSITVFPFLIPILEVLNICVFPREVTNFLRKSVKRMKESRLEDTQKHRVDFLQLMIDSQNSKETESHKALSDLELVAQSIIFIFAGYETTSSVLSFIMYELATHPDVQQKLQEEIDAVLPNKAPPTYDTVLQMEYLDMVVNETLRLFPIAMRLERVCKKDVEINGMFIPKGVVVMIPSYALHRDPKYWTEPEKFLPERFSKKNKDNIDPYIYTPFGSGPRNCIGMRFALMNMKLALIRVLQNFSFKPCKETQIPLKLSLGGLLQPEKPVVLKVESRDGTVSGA
# Sequence of Cytochrome P450 2C9 (P11712 whole entry): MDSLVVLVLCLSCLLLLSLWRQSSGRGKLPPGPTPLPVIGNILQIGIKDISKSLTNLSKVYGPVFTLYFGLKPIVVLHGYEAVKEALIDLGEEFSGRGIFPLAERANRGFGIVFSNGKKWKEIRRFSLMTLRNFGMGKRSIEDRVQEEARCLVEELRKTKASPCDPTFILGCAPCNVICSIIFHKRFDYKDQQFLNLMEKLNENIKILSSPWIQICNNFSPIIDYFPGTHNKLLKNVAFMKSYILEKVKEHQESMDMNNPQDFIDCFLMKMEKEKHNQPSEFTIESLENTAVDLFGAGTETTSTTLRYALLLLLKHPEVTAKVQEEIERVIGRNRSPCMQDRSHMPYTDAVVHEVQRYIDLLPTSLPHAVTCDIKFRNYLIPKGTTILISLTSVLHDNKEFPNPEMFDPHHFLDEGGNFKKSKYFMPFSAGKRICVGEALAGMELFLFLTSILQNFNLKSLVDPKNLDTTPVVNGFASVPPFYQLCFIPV
compound,measurement,setting,value
COc1cnc(-c2ccc(Cn3c(CC(C)(C)C(=O)O)c(SC(C)(C)C)c4cc(OC[C@@H]5Cc6ccccc6N5C(C)=O)ccc43)cc2)nc1,Cmax,[1],1600 nM
same,INH,Cytochrome P450 2D6,> 30 µM
same,Activity,Cytochrome P450 3A4,Not Active
same,half-life,[2],6.8 h
same,Activity,Rattus norvegicus [3],98%
same,Activity,Rattus norvegicus [4],87%
same,concentration at 16 h,[5],4 nM
same,concentration at 3 h,[6],605 nM
same,IC50,Blood [7],0.125 µM
same,IC50,Blood [8],0.009 µM
same,ED50,Rattus norvegicus [9],0.8 mg/kg
same,ED50,Rattus norvegicus [10],1.4 mg/kg
same,Activity,Rattus norvegicus [11],77%
same,Activity,Rattus norvegicus [12],45%
same,IC50,Blood [13],0.053 µM
same,solubility,[14],10000 µg/mL
same,solubility,[15],30 µg/mL
same,IC50,[16],0.0022 µM
same,IC50,[17],0.0006 µM
same,IC50,Blood [18],0.154 µM
same,IC50,Cytochrome P450 2C9,3.7 µM
same,CL/F,[19],11 mL/min/kg
same,bioavailability,[20],29%
